Assay results published in ChEMBL document CHEMBL4837245, “Discovery of VU6028418: A Highly Selective and Orally Bioavailable M4 Muscarinic Acetylcholine Receptor Antagonist” (ACS Med Chem Lett, 2021).
In brackets after ≈: the same amount, converted by molar mass.

Columns and labels:
[1] = AUC (0 to infinity) in Beagle dog at 3 mg/kg, po measured upto 24 hrs by LC-MS/MS analysis; assay type: ADME, organism-based, Canis lupus familiaris; design: route oral, dose 3 mg/kg, time <=24; conditions: in vivo
How it was run: (§1)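 Single iv and oral (suspension) dosing; iv/po doses 1/10 mg/kg in SD rat, 1/3 mg/kg in CD-1 mouse and beagle dog. Plasma PK parameters are means from two to three animals per species.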

[2] = Oral bioavailability in Beagle dog at 3 mg/kg measured upto 24 hrs by LC-MS/MS analysis; assay type: ADME, organism-based, Canis lupus familiaris; conditions: in vivo; how it was run: as §1
[3] = Ratio of free drug concentration in brain to plasma of Sprague-Dawley rat at 1 mg/kg, iv; assay type: ADME, organism-based; conditions: read-out: K(p,uu,brain)
[4] = Volume of distribution at steady state in CD-1 mouse at 1.0 mg/kg, iv measured upto 24 hrs by LC-MS/MS analysis; assay type: ADME, organism-based; conditions: in vivo, read-out: Vdss
How it was run: (§2)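 Pharmacokinetics in Sprague-Dawley rat, CD-1 mouse and beagle dog. Intravenous dose was 1 mg/kg in each species. Oral doses were given as a suspension: 10 mg/kg in rat, 3 mg/kg in mouse and dog. Each parameter is the mean of two to three animals.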

[5] = Cmax in Beagle dog at 3 mg/kg, po measured upto 24 hrs by LC-MS/MS analysis; assay type: ADME, organism-based, Canis lupus familiaris; design: route oral, dose 3 mg/kg, time <=24; conditions: in vivo; how it was run: as §1
[6] = Oral bioavailability in Sprague-Dawley rat at 10 mg/kg measured upto 24 hrs by LC-MS/MS analysis; assay type: ADME, organism-based; conditions: in vivo; how it was run: as §1
[7] = Elimination half life in Beagle dog at 1 mg/kg, iv measured upto 24 hrs by LC-MS/MS analysis; assay type: ADME, organism-based, Canis lupus familiaris; conditions: in vivo, read-out: beta t1/2 (converted); how it was run: as §1
[8] = target: T1, Muscarinic acetylcholine receptor M2 (Homo sapiens, UniProt P08172); assay: Antagonist activity at human muscarinic M2 receptor expressed in CHO cells co-expressing Gqi5 assessed as inhibition of acetylcholine-induced calcium mobilization; assay type: functional, cell-based
T1 sequence (P08172 whole entry): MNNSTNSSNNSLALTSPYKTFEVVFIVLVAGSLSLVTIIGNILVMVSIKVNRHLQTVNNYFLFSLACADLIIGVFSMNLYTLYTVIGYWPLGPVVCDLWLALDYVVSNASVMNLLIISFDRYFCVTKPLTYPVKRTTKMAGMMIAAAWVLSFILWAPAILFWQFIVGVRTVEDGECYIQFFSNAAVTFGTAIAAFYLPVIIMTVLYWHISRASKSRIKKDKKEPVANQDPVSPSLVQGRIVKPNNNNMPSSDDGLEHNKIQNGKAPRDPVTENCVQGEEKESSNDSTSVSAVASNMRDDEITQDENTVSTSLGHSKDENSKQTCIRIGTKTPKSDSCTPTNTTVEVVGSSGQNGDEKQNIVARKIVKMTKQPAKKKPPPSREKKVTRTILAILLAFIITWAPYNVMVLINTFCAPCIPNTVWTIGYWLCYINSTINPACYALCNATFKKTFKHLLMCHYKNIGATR
How it was run: (§3)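 CHO cells stably transfected with the given human mAChR subtype. Compound added before an EC80 concentration of acetylcholine; antagonism read as calcium mobilization. One independent determination in triplicate.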

Cytochrome P450 2C19 = Cytochrome P450 2C19 (Homo sapiens, UniProt P33261); assay: Time dependent inhibition of CYP2C19 (unknown origin); assay type: ADME
Rattus norvegicus [9] = assay: Reversal of haloperidol-induced catalepsy in rat at 3 mg/kg, po relative to control; assay type: functional
How it was run: (§4)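 Rat haloperidol-induced catalepsy model with oral test dosing at 0.3, 1 and 3 mg/kg alongside vehicle-treated controls. Read-out is latency to withdraw, also expressed as % reversal of catalepsy. Groups compared by ANOVA.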

[10] = Volume of distribution at steady state in Beagle dog at 1.0 mg/kg, iv measured upto 24 hrs by LC-MS/MS analysis; assay type: ADME, organism-based, Canis lupus familiaris; conditions: in vivo, read-out: Vdss; how it was run: as §2
CYP1A2 [11] = target: T2, CYP1A2 (Homo sapiens, UniProt P05177); assay: Induction of CYP1A2 in human hepatocytes; assay type: ADME, cell-based, Hepatocyte
T2 sequence (P05177 whole entry): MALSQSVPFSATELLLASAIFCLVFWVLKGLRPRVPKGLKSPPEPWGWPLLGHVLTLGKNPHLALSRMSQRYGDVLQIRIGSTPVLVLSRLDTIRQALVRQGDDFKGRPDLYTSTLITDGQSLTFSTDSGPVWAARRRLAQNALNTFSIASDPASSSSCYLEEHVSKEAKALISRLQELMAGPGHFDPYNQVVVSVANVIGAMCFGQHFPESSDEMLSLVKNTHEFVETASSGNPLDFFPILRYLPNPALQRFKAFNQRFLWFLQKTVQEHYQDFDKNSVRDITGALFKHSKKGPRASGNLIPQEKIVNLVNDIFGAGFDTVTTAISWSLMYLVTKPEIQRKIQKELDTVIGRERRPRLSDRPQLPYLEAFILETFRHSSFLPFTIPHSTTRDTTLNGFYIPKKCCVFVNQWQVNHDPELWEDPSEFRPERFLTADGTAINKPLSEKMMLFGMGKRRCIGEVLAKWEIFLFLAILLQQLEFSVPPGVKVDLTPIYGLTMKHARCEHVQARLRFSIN

[12] = Elimination half life in Sprague-Dawley rat at 1 mg/kg, iv measured upto 24 hrs by LC-MS/MS analysis; assay type: ADME, organism-based; conditions: in vivo, read-out: beta t1/2 (converted); how it was run: as §1
[13] = target: Muscarinic acetylcholine receptor M1 (Homo sapiens, UniProt P11229); assay: Antagonist activity at human muscarinic M1 receptor expressed in CHO cells co-expressing Gqi5 assessed as inhibition of acetylcholine-induced calcium mobilization; assay type: functional; how it was run: as §3
[14] = Antagonist activity at human muscarinic acetylcholine M4 receptor expressed in CHO cells assessed as inhibition of acetylcholine-induced calcium mobilization relative to control; assay type: cell-based; design: concentration or dose not given beside the values; conditions: concentration not given here
How it was run: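 CHO cells stably transfected with human M4 were pretreated with the compound, then stimulated with an EC80 concentration of acetylcholine. The response was read as calcium mobilization, and IC50 was derived from the concentration-response. Each experiment was run in triplicate.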

CYP1A2 [15] = target: T2, CYP1A2; assay: Inhibition of CYP1A2 in human liver microsomes using phenacetin as substrate preincubated for 15 mins followed by NADPH addition and measured after 8 mins by LC-MS/MS analysis; assay type: ADME; conditions: human, liver microsomes, probe phenacetin; time 23 min; read-out: INH
How it was run: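 Cocktail CYP450 inhibition assay run in human liver microsomes.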

Rattus norvegicus [16] = assay: Effect on haloperidol-induced catalepsy in rat assessed as reduction in mean latency to withdraw at 0.3 mg/kg, po (reference value: 43.4 +/- 4.3 sec); assay type: functional; how it was run: as §4
[17] = Tmax in Sprague-Dawley rat at 10 mg/kg, po measured upto 24 hrs by LC-MS/MS analysis; assay type: ADME, organism-based; conditions: in vivo; how it was run: as §2
[18] = Kinetic solubility of compound at pH 6.8; assay type: physicochemical; conditions: buffer, read-out: Kinetic_solubility
How it was run: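 Kinetic solubility measured at pH 6.8.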

[19] = target: Muscarinic acetylcholine receptor M3 (Homo sapiens, UniProt P20309); assay: Antagonist activity at human muscarinic M3 receptor expressed in CHO cells co-expressing Gqi5 assessed as inhibition of acetylcholine-induced calcium mobilization; assay type: functional; how it was run: as §3
[20] = Oral bioavailability in CD-1 mouse at 3 mg/kg measured upto 24 hrs by LC-MS/MS analysis; assay type: ADME, organism-based; conditions: in vivo; how it was run: as §1

Chain of Muscarinic acetylcholine receptor M1 (P11229 whole entry): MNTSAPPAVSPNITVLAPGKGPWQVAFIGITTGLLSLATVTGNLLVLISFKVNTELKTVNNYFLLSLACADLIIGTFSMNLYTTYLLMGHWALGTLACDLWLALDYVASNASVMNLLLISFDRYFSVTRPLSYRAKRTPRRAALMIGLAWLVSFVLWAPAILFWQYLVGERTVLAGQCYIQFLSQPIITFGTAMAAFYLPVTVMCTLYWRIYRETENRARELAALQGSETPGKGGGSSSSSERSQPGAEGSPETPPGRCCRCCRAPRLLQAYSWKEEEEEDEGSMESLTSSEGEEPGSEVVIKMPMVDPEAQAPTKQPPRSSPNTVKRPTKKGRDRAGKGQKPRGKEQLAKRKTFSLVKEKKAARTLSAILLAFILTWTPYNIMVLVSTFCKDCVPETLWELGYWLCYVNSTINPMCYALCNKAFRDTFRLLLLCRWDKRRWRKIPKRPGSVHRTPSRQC
Chain of Muscarinic acetylcholine receptor M3 (P20309 whole entry): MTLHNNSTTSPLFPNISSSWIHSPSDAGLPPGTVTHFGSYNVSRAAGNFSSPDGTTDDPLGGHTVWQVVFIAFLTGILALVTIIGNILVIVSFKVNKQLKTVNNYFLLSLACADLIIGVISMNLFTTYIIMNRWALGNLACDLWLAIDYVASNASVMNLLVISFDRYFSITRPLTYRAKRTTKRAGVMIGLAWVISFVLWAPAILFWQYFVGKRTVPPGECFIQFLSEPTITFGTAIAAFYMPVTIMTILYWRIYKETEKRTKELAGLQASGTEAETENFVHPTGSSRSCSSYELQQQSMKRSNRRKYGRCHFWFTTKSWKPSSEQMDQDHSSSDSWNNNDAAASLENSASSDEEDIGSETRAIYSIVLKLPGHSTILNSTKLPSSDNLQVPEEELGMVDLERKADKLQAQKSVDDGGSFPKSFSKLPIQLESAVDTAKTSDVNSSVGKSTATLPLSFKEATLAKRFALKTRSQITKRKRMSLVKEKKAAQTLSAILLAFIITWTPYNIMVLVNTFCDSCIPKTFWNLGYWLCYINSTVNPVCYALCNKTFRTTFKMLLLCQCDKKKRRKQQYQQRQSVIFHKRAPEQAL
Chain of Cytochrome P450 2C19 (P33261 whole entry): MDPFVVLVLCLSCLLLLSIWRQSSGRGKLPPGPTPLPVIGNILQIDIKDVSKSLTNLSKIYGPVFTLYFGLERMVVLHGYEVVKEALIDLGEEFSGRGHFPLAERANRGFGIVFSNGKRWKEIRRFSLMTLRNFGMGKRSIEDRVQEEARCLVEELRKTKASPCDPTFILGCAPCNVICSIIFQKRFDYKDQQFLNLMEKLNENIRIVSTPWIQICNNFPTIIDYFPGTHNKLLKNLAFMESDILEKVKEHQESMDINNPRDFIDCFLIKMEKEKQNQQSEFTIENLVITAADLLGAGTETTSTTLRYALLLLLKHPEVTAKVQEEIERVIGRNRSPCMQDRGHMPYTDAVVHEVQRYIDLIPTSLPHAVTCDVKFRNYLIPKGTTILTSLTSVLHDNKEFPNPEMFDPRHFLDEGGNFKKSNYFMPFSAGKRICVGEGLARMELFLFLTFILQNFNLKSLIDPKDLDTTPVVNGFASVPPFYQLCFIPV

Compound: Fc1cc(F)c(F)c(-c2ccc(N[C@H]3C[C@@H]4CN(CC5CCOCC5)C[C@@H]4C3)nn2)c1
- AUC [1]: 1.1 µg·h/mL
- bioavailability [2]: 86%
- Kp uu [3]: 0.61
- Vd [4]: 10.6 L/kg
- Cmax [5]: 0.07 µg/mL
- bioavailability [6]: ≥ 100%
- half-life [7]: 15 h
- IC50 [8]: 3.5 µM
- IC50 (Cytochrome P450 2C19): > 100 µM
- Activity (Rattus norvegicus [9]): 65.2%
- Vd [10]: 8.5 L/kg
- EC50 (CYP1A2 [11]): 1.9 µM
- half-life [12]: 13 h
- IC50 [13]: > 10 µM
- inhibition [14]: 3%
- inhibition ([14]; tested as the 2H-labelled form): 3%
- IC50 at 8 min (CYP1A2 [15]): > 30 µM
- Activity (Rattus norvegicus [16]): 32 s
- Tmax [17]: 1.5 h
- solubility kinetic [18]: 85.1 µM (≈ 36.8 µg/mL)
- IC50 [19]: > 10 µM
- bioavailability [20]: ≥ 100%
